Test results taken from ChEMBL document CHEMBL2429786, “New serotonin 5-HT1A receptor agonists endowed with antinociceptive activity in vivo” (J Med Chem, 2013).
Active and inactive are the calls of the source. No cut-off for these calls is given here.

Experiments:
[1] = biological target: T1, 5-hydroxytryptamine receptor 1A (Rattus norvegicus, UniProt P19327); assay: Displacement of [3H]-8-OH-DPAT from 5-HT1A receptor in Sprague-Dawley rat cerebral cortex after 15 mins; type: tissue-based
T1 sequence (P19327 whole entry): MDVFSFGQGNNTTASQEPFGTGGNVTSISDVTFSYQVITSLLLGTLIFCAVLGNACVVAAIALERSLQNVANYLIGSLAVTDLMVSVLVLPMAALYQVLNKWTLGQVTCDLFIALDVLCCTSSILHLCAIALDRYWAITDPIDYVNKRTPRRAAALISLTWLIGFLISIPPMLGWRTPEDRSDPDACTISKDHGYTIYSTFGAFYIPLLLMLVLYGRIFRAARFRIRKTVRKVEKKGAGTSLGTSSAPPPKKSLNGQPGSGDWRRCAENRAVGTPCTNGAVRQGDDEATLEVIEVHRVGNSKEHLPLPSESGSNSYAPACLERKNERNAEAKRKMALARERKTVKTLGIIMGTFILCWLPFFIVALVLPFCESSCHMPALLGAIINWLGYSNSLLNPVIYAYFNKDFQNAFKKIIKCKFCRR

[2] = biological target: 5-hydroxytryptamine receptor 4 (Rattus norvegicus, UniProt Q62758); assay: Displacement of [3H]GR113808 from 5-HT4 receptor in Sprague-Dawley rat striatum after 30 mins
Homo sapiens [3] = species: Homo sapiens; assay: Displacement of [3H]CGP54626 from GABAB receptor (unknown origin) at 1 uM after 120 mins
Mus musculus [4] = species: Mus musculus; assay: Hypothermic activity in Swiss mouse assessed as change in rectal temperature after 60 mins; type: functional; conditions: 1 h, read-out: MED
[5] = biological target: T2, 5-hydroxytryptamine receptor 3A (Rattus norvegicus, UniProt P35563); assay: Displacement of [3H]LY 278584 from 5-HT3 receptor in Sprague-Dawley rat cerebral cortex after 30 mins; type: tissue-based
T2 sequence (P35563 whole entry): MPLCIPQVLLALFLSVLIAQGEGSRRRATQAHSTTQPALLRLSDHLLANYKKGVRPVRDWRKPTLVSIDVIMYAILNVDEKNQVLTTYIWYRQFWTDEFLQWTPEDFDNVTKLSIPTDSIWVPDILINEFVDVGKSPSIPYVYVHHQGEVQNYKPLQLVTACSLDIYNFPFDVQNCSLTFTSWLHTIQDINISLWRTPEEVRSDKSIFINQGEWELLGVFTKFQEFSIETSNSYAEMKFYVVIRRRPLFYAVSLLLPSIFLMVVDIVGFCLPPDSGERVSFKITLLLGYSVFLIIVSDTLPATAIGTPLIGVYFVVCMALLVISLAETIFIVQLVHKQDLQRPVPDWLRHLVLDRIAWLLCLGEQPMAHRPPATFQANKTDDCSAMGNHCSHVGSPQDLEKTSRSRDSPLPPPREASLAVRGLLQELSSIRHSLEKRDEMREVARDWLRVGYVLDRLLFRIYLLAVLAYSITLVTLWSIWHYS

[6] = biological target: 5-hydroxytryptamine receptor 2A (Rattus norvegicus, UniProt P14842); assay: Displacement of [3H]ketanserin from 5-HT2A receptor in Sprague-Dawley rat frontal cortex after 15 mins; type: tissue-based
Albumin = Albumin (Homo sapiens, UniProt P02768); assay: Binding affinity to human serum albumin at 5 uM after 12 mins by HPLC-MS analysis relative to control; type: ADME; conditions: isolated protein, 0.2 h
Homo sapiens [7] = species: Homo sapiens; assay: Displacement of [3H]DADLE from delta2 opioid receptor (unknown origin) at 1 uM after 120 mins
Mus musculus [8] = assay: Antinociceptive activity in CD-1 mouse assessed as reduction of formalin-induced paw licking activity at 3 mg/kg, ip administered 15 mins prior to formalin-challenge measured after 5 mins; type: functional, organism-based; parameters: dose 3 mg/kg
[9] = biological target: Cannabinoid receptor 2 (Homo sapiens) (UniProt P34972); assay: Displacement of [3H]WIN55212-2 from CB2 receptor (unknown origin) at 1 uM after 120 mins
[10] = biological target: 5-hydroxytryptamine receptor 7 (Rattus norvegicus, UniProt P32305); assay: Displacement of [3H]-5-CT from 5-HT7 receptor in Sprague-Dawley rat hypothalamus after 120 mins
[11] = biological target: Mu-type opioid receptor (Homo sapiens) (UniProt P35372); assay: Displacement of [3H]DAMGO from mu opioid receptor (unknown origin) at 1 uM after 120 mins
Homo sapiens [12] = species: Homo sapiens; assay: Displacement of [125I]Tyr11-somatostatin-14 from somatostatin receptor (unknown origin) at 1 uM after 60 mins
[13] = biological target: T3, Muscarinic acetylcholine receptor M2 (Homo sapiens) (UniProt P08172); assay: Displacement of [3H]AF-DX 384 from muscarinic M2 receptor (unknown origin) at 1 uM after 60 mins
T3 sequence (whole entry): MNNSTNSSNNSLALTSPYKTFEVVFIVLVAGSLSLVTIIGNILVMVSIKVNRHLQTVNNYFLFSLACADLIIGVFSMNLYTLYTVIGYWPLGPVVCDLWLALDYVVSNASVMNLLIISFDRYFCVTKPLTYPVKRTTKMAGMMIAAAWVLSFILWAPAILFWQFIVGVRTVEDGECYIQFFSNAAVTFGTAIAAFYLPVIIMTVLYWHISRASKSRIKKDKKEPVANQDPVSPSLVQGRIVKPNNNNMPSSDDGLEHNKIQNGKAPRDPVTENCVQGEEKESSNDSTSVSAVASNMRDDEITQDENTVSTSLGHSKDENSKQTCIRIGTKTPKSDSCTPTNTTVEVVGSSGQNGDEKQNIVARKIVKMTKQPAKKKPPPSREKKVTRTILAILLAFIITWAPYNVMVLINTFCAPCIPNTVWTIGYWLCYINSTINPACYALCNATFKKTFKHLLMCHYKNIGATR

Mus musculus [14] = assay: Antinociceptive activity in CD-1 mouse assessed as reduction of formalin-induced paw licking activity at 3 mg/kg, ip administered 15 mins prior to formalin-challenge measured after 15 to 30 mins; type: functional, organism-based; parameters: dose 3 mg/kg
Mus musculus [15] = assay: Toxicity in CD-1 mouse at 3 mg/kg, ip and 30 mg/kg, po; type: organism-based; conditions: in vivo
Mus musculus [16] = assay: Antinociceptive activity in CD-1 mouse assessed as reduction of formalin-induced paw licking activity at 3 mg/kg, ip administered 15 mins prior to formalin-challenge measured after 5 mins in presence of 5-HT1A receptor antagonist WAY-100635; type: functional, organism-based; parameters: dose 3 mg/kg
[17] = Half life in human liver microsomes at 1 to 5 uM by HPLC-MS analysis; type: ADME, Microsome
How it was run: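 Incubation mixtures pre-equilibrated at 37 °C with NADPH and MgCl2, then rat or human liver microsomes added to start the reaction. Aliquots were withdrawn and quenched at several time points, and percent parent remaining was measured by HPLC-MS and plotted against time. t1/2 was taken from the slope of peak area over time and used to calculate CLint.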

Cannabinoid receptor 2 (Homo sapiens), sequence (P34972 whole entry): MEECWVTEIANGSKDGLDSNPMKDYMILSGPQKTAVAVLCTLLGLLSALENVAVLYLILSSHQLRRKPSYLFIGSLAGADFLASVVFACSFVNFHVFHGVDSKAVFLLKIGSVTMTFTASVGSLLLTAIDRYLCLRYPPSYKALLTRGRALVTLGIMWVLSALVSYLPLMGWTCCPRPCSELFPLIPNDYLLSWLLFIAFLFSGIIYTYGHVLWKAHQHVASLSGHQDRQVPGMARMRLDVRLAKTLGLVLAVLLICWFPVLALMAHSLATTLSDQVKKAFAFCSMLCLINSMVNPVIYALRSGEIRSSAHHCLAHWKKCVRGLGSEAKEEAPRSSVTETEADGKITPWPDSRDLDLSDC
5-hydroxytryptamine receptor 4, sequence (Q62758 whole entry): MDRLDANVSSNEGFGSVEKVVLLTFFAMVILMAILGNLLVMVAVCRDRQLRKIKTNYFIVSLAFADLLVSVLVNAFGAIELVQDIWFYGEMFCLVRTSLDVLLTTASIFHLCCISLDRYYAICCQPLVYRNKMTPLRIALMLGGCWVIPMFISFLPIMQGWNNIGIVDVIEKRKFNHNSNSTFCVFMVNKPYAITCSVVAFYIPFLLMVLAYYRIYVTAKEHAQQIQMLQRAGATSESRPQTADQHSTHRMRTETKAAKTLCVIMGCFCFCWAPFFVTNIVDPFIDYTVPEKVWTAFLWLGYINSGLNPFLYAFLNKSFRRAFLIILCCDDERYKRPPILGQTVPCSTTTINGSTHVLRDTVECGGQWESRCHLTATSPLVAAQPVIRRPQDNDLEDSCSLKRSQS
Albumin, sequence (P02768 whole entry): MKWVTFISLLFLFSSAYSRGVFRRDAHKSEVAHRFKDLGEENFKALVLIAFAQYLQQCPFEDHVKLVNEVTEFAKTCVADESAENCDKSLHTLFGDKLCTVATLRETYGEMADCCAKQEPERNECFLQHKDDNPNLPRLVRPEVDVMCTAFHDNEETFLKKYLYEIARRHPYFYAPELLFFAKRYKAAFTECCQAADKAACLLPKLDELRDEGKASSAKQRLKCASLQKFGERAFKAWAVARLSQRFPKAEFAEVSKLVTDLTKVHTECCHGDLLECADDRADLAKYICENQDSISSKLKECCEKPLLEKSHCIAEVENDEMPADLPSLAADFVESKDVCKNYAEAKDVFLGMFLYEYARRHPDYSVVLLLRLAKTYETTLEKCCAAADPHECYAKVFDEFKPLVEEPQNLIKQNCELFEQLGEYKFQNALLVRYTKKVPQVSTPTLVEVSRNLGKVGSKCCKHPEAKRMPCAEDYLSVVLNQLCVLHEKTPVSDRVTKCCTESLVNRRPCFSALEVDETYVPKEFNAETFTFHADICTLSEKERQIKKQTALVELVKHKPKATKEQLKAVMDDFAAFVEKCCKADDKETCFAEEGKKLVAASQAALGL
Mu-type opioid receptor (Homo sapiens), sequence (P35372 whole entry): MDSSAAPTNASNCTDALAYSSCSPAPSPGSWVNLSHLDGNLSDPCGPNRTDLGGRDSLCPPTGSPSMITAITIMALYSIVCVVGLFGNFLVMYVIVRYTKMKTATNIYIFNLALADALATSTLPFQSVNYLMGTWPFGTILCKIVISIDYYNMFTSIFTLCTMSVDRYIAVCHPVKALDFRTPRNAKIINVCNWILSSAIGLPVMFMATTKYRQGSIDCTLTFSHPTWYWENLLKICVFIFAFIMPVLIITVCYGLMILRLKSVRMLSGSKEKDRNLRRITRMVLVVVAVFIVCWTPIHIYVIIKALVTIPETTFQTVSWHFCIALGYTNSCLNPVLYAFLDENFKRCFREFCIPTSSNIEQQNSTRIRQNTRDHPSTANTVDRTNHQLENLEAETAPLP
5-hydroxytryptamine receptor 7, sequence (P32305 whole entry): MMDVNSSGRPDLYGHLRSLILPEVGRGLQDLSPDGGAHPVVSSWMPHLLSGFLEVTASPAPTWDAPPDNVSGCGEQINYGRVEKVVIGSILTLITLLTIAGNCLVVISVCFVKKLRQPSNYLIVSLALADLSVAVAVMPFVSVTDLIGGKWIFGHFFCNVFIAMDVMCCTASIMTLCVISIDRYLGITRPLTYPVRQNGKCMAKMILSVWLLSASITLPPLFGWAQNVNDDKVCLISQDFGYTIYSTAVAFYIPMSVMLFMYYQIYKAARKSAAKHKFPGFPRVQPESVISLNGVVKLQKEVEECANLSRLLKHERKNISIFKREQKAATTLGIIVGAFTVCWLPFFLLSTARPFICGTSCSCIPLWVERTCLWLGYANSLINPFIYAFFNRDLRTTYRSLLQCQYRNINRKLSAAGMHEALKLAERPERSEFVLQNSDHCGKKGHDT
5-hydroxytryptamine receptor 2A, sequence (P14842 whole entry): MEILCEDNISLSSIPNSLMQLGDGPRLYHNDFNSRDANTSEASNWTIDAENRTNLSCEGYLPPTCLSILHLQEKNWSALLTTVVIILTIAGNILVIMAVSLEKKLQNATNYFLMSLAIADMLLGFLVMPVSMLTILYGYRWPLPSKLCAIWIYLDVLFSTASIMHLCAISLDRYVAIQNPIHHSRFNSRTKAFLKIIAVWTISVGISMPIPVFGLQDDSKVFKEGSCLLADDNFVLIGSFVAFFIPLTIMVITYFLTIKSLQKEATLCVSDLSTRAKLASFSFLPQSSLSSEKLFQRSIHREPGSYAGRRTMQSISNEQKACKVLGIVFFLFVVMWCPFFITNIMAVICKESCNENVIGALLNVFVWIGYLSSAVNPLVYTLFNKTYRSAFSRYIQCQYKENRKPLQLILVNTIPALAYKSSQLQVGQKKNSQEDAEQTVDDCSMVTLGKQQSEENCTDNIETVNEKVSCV

Ki [1]: 2.3 nM | Ki [2]: > 1000 nM | inhibition (Homo sapiens [3]): inactive | Ki [5]: > 1000 nM | Ki [6]: > 1000 nM | Activity (Albumin): 25% | inhibition (Homo sapiens [7]): inactive | inhibition [9]: inactive | Ki [10]: 16.9 nM | inhibition [11]: inactive | inhibition (Homo sapiens [12]): inactive | inhibition [13]: inactive | half-life at up to 5 µM [17]: 2.98 h
SMILES: CCOc1ccccc1OCCNCCCCN1C(=O)C2CCCN2C1=O.Cl (stereo not drawn)
minimal effective dose (Mus musculus [4]): 0.875 mg/kg | Activity (Mus musculus [8]): Active | Activity (Mus musculus [14]): Active | Activity (Mus musculus [15]): Non-toxic | Activity (Mus musculus [16]): inactive
